{"source": "ChEMBL document CHEMBL1132629", "about": "“Synthesis and anti-HIV and anti-HBV activities of 2'-fluoro-2', 3'-unsaturated L-nucleosides” (J Med Chem, 1999)", "key": {"Hepatitis B virus": {"test_system": "Hepatitis B virus", "test": "The EC50 value was measured on hepatitis B virus", "assay_type": "functional, organism-based", "outline": "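Anti-HBV activity assayed in 2.2.15 cells; EC50 (μM) reported.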"}, "PBMC": {"test_system": "PBMC", "test": "Cytotoxicity was evaluated in human peripheral blood mononuclear (PBM) cells"}, "[1]": {"test_system": "Human immunodeficiency virus 1", "test": "Evaluated for anti-HIV activity", "assay_type": "functional, organism-based", "outline": "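Human peripheral blood mononuclear (PBM) cells infected with HIV-1; antiviral potency reported as EC50 (μM); AZT run as positive control.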"}, "CCRF-CEM": {"test_system": "CCRF-CEM", "test": "Cytotoxicity was evaluated in CEM cells", "details": "Homo sapiens"}, "Vero": {"test_system": "Vero", "test": "Inhibitory activity was evaluated in Vero cells.", "assay_type": "functional, cell-based", "details": "Chlorocebus sabaeus"}}}
{"smiles": "Nc1nc(F)nc2c1ncn2[C@@H]1O[C@@H](CO)C=C1F", "values": [{"measurement": "EC50", "setting": "Hepatitis B virus", "result": "> 10", "unit": "µM"}, {"measurement": "IC50", "setting": "PBMC", "result": "> 100", "unit": "µM"}, {"measurement": "EC50", "setting": "[1]", "result": "> 100", "unit": "µM"}, {"measurement": "IC50", "setting": "CCRF-CEM", "result": "> 100", "unit": "µM"}, {"measurement": "IC50", "setting": "Vero", "result": "> 100", "unit": "µM"}]}
{"smiles": "OC[C@H]1C=C(F)[C@H](n2cnc3c(O)ncnc32)O1", "values": [{"measurement": "EC50", "setting": "Hepatitis B virus", "result": "> 10", "unit": "µM"}, {"measurement": "IC50", "setting": "PBMC", "result": "> 100", "unit": "µM"}, {"measurement": "EC50", "setting": "[1]", "result": "> 100", "unit": "µM"}, {"measurement": "IC50", "setting": "CCRF-CEM", "result": "> 100", "unit": "µM"}, {"measurement": "IC50", "setting": "Vero", "result": "> 100", "unit": "µM"}]}
{"smiles": "Nc1ncnc2c1ncn2[C@@H]1O[C@@H](CO)C=C1F", "values": [{"measurement": "EC50", "setting": "Hepatitis B virus", "result": "> 10", "unit": "µM"}, {"measurement": "IC50", "setting": "PBMC", "result": "> 100", "unit": "µM"}, {"measurement": "EC50", "setting": "[1]", "result": 47.6, "unit": "µM"}, {"measurement": "IC50", "setting": "CCRF-CEM", "result": "> 100", "unit": "µM"}, {"measurement": "IC50", "setting": "Vero", "result": "> 100", "unit": "µM"}]}
{"smiles": "Cc1cn([C@@H]2O[C@@H](CO)C=C2F)c(=O)[nH]c1=O", "values": [{"measurement": "EC50", "setting": "Hepatitis B virus", "result": "> 10", "unit": "µM"}, {"measurement": "IC50", "setting": "PBMC", "result": "> 100", "unit": "µM"}, {"measurement": "EC50", "setting": "[1]", "result": "> 100", "unit": "µM"}, {"measurement": "IC50", "setting": "CCRF-CEM", "result": "> 100", "unit": "µM"}, {"measurement": "IC50", "setting": "Vero", "result": "> 100", "unit": "µM"}]}
{"smiles": "Nc1nc(Cl)c2ncn([C@@H]3O[C@@H](CO)C=C3F)c2n1", "values": [{"measurement": "EC50", "setting": "Hepatitis B virus", "result": "> 10", "unit": "µM"}, {"measurement": "IC50", "setting": "PBMC", "result": 26.6, "unit": "µM"}, {"measurement": "EC50", "setting": "[1]", "result": 14.5, "unit": "µM"}, {"measurement": "IC50", "setting": "CCRF-CEM", "result": 28.2, "unit": "µM"}, {"measurement": "IC50", "setting": "Vero", "result": "> 100", "unit": "µM"}]}
{"smiles": "Nc1nc(O)c2ncn([C@@H]3O[C@@H](CO)C=C3F)c2n1", "values": [{"measurement": "EC50", "setting": "Hepatitis B virus", "result": "> 10", "unit": "µM"}, {"measurement": "IC50", "setting": "PBMC", "result": "> 100", "unit": "µM"}, {"measurement": "EC50", "setting": "[1]", "result": 76.9, "unit": "µM"}, {"measurement": "IC50", "setting": "CCRF-CEM", "result": "> 100", "unit": "µM"}, {"measurement": "IC50", "setting": "Vero", "result": "> 100", "unit": "µM"}]}
{"smiles": "Nc1ccn([C@H]2O[C@@H](CO)C=C2F)c(=O)n1", "values": [{"measurement": "EC50", "setting": "Hepatitis B virus", "result": 0.18, "unit": "µM"}, {"measurement": "IC50", "setting": "PBMC", "result": "> 100", "unit": "µM"}, {"measurement": "EC50", "setting": "[1]", "result": 0.51, "unit": "µM"}, {"measurement": "IC50", "setting": "CCRF-CEM", "result": "> 100", "unit": "µM"}, {"measurement": "IC50", "setting": "Vero", "result": "> 100", "unit": "µM"}]}
{"smiles": "Nc1ncnc2c1ncn2[C@H]1O[C@@H](CO)C=C1F", "values": [{"measurement": "EC50", "setting": "Hepatitis B virus", "result": 1.7, "unit": "µM"}, {"measurement": "IC50", "setting": "PBMC", "result": "> 100", "unit": "µM"}, {"measurement": "EC50", "setting": "[1]", "result": 1.5, "unit": "µM"}, {"measurement": "IC50", "setting": "CCRF-CEM", "result": "> 100", "unit": "µM"}, {"measurement": "IC50", "setting": "Vero", "result": "> 100", "unit": "µM"}]}
{"smiles": "Nc1nc(=O)n([C@H]2O[C@@H](CO)C=C2F)cc1F", "values": [{"measurement": "EC50", "setting": "Hepatitis B virus", "result": 0.225, "unit": "µM"}, {"measurement": "IC50", "setting": "PBMC", "result": "> 100", "unit": "µM"}, {"measurement": "EC50", "setting": "[1]", "result": 0.17, "unit": "µM"}, {"measurement": "IC50", "setting": "CCRF-CEM", "result": "> 100", "unit": "µM"}, {"measurement": "IC50", "setting": "Vero", "result": "> 100", "unit": "µM"}]}
{"smiles": "Nc1ccn([C@@H]2O[C@@H](CO)C=C2F)c(=O)n1", "values": [{"measurement": "EC50", "setting": "Hepatitis B virus", "result": "> 10", "unit": "µM"}, {"measurement": "IC50", "setting": "PBMC", "result": "> 100", "unit": "µM"}, {"measurement": "EC50", "setting": "[1]", "result": "> 100", "unit": "µM"}, {"measurement": "IC50", "setting": "CCRF-CEM", "result": "> 100", "unit": "µM"}, {"measurement": "IC50", "setting": "Vero", "result": "> 100", "unit": "µM"}]}
{"smiles": "Nc1nc(F)nc2c1ncn2[C@H]1O[C@@H](CO)C=C1F", "values": [{"measurement": "EC50", "setting": "Hepatitis B virus", "result": "> 10", "unit": "µM"}, {"measurement": "IC50", "setting": "PBMC", "result": 25.8, "unit": "µM"}, {"measurement": "EC50", "setting": "[1]", "result": 2.2, "unit": "µM"}, {"measurement": "IC50", "setting": "CCRF-CEM", "result": 19.5, "unit": "µM"}, {"measurement": "IC50", "setting": "Vero", "result": 173, "unit": "µM"}]}
{"smiles": "O=c1ccn([C@H]2O[C@@H](CO)C=C2F)c(=O)[nH]1", "values": [{"measurement": "EC50", "setting": "Hepatitis B virus", "result": "> 10", "unit": "µM"}, {"measurement": "IC50", "setting": "PBMC", "result": "> 100", "unit": "µM"}, {"measurement": "EC50", "setting": "[1]", "result": "> 100", "unit": "µM"}, {"measurement": "IC50", "setting": "CCRF-CEM", "result": "> 100", "unit": "µM"}, {"measurement": "IC50", "setting": "Vero", "result": "> 100", "unit": "µM"}]}
{"smiles": "Cc1cn([C@H]2O[C@@H](CO)C=C2F)c(=O)[nH]c1=O", "values": [{"measurement": "EC50", "setting": "Hepatitis B virus", "result": "> 10", "unit": "µM"}, {"measurement": "IC50", "setting": "PBMC", "result": "> 100", "unit": "µM"}, {"measurement": "EC50", "setting": "[1]", "result": "> 100", "unit": "µM"}, {"measurement": "IC50", "setting": "CCRF-CEM", "result": "> 100", "unit": "µM"}, {"measurement": "IC50", "setting": "Vero", "result": "> 100", "unit": "µM"}]}
{"smiles": "OC[C@H]1C=C(F)[C@@H](n2cnc3c(O)ncnc32)O1", "values": [{"measurement": "EC50", "setting": "Hepatitis B virus", "result": "> 10", "unit": "µM"}, {"measurement": "IC50", "setting": "PBMC", "result": "> 100", "unit": "µM"}, {"measurement": "EC50", "setting": "[1]", "result": 4.7, "unit": "µM"}, {"measurement": "IC50", "setting": "CCRF-CEM", "result": "> 100", "unit": "µM"}, {"measurement": "IC50", "setting": "Vero", "result": "> 100", "unit": "µM"}]}
{"smiles": "Nc1nc(Cl)c2ncn([C@H]3O[C@@H](CO)C=C3F)c2n1", "values": [{"measurement": "EC50", "setting": "Hepatitis B virus", "result": "> 10", "unit": "µM"}, {"measurement": "IC50", "setting": "PBMC", "result": "> 100", "unit": "µM"}, {"measurement": "EC50", "setting": "[1]", "result": "> 100", "unit": "µM"}, {"measurement": "IC50", "setting": "CCRF-CEM", "result": "> 100", "unit": "µM"}, {"measurement": "IC50", "setting": "Vero", "result": "> 100", "unit": "µM"}]}
{"smiles": "Nc1nc(O)c2ncn([C@H]3O[C@@H](CO)C=C3F)c2n1", "values": [{"measurement": "EC50", "setting": "Hepatitis B virus", "result": "> 10", "unit": "µM"}, {"measurement": "IC50", "setting": "PBMC", "result": "> 100", "unit": "µM"}, {"measurement": "EC50", "setting": "[1]", "result": "> 100", "unit": "µM"}, {"measurement": "IC50", "setting": "CCRF-CEM", "result": "> 100", "unit": "µM"}, {"measurement": "IC50", "setting": "Vero", "result": "> 100", "unit": "µM"}]}
{"smiles": "O=c1ccn([C@@H]2O[C@@H](CO)C=C2F)c(=O)[nH]1", "values": [{"measurement": "EC50", "setting": "Hepatitis B virus", "result": "> 10", "unit": "µM"}, {"measurement": "IC50", "setting": "PBMC", "result": "> 100", "unit": "µM"}, {"measurement": "EC50", "setting": "[1]", "result": "> 100", "unit": "µM"}, {"measurement": "IC50", "setting": "CCRF-CEM", "result": "> 100", "unit": "µM"}, {"measurement": "IC50", "setting": "Vero", "result": "> 100", "unit": "µM"}]}
{"smiles": "Nc1nc(=O)n([C@@H]2O[C@@H](CO)C=C2F)cc1F", "values": [{"measurement": "EC50", "setting": "Hepatitis B virus", "result": "> 10", "unit": "µM"}, {"measurement": "IC50", "setting": "PBMC", "result": "> 100", "unit": "µM"}, {"measurement": "EC50", "setting": "[1]", "result": "> 100", "unit": "µM"}, {"measurement": "IC50", "setting": "CCRF-CEM", "result": "> 100", "unit": "µM"}, {"measurement": "IC50", "setting": "Vero", "result": "> 100", "unit": "µM"}]}
{"smiles": "Cc1cn([C@H]2C[C@H](N=[N+]=[N-])[C@@H](CO)O2)c(=O)[nH]c1=O", "note": "[ZIDOVUDINE]", "values": [{"measurement": "EC50", "setting": "Hepatitis B virus", "result": "> 10", "unit": "µM"}, {"measurement": "IC50", "setting": "PBMC", "result": "> 100", "unit": "µM"}]}
